Assays:
Format in all cases: functional
RXF 393 = experiment: Growth inhibition of human RXF393 cells at 1 nM after 96 hrs by MTT assay; set-up: scale not given: the % may be the effect or the level left
OVCAR-8 = experiment: Growth inhibition of human OVCAR8 cells at 1 nM after 96 hrs by MTT assay; set-up: scale not given: the % may be the effect or the level left
SK-MEL-2 [1] = experiment: Growth inhibition of human SK-MEL-2 cells at 1 nM after 96 hrs by MTT assay; set-up: scale not given: the % may be the effect or the level left
SW-620 [2] = experiment: Growth inhibition of human SW620 cells at 1 nM after 96 hrs by MTT assay; set-up: scale not given: the % may be the effect or the level left
HCT-15 = experiment: Growth inhibition of human HCT15 cells at 1 nM after 96 hrs by MTT assay; set-up: scale not given: the % may be the effect or the level left
HCC 2998 = experiment: Growth inhibition of human HCC2998 cells at 1 nM after 96 hrs by MTT assay; set-up: scale not given: the % may be the effect or the level left
OVCAR-5 = experiment: Growth inhibition of human OVCAR5 cells at 10 uM after 96 hrs by MTT assay; set-up: scale not given: the % may be the effect or the level left
Malme-3M = experiment: Growth inhibition of human MALME-3M cells at 10 uM after 96 hrs by MTT assay; set-up: scale not given: the % may be the effect or the level left
HT-29 [3] = experiment: Growth inhibition of human HT-29 cells at 10 uM after 96 hrs by MTT assay; set-up: scale not given: the % may be the effect or the level left
EKVX = experiment: Growth inhibition of human EKVX cells at 10 uM after 96 hrs by MTT assay; set-up: scale not given: the % may be the effect or the level left
U-251 = experiment: Growth inhibition of human U251 cells at 10 nM after 96 hrs by MTT assay; set-up: scale not given: the % may be the effect or the level left
KM12 [4] = experiment: Growth inhibition of human KM12 cells at 10 nM after 96 hrs by MTT assay; set-up: scale not given: the % may be the effect or the level left
HT-29 [5] = experiment: Growth inhibition of human HT-29 cells after 96 hrs by MTT assay; conditions: HT-29, 96 h
Procedure, shortened: (§1)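 Run in the NCI 60 human tumour cell line panel as a five-dose assay. GI50 and LC50 were reported for each cell line.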

SW-620 [6] = experiment: Growth inhibition of human SW620 cells after 96 hrs by MTT assay; conditions: SW-620, 96 h
Procedure, shortened: (§2)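 Tested in the NCI 60-cell-line panel in five-dose format; GI50 and LC50 values reported for each cell line.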

SF-295 = experiment: Growth inhibition of human SF295 cells after 96 hrs by MTT assay; conditions: SF-295, 96 h; procedure, shortened: as §2
OVCAR-3 = experiment: Growth inhibition of human OVCAR-3 cells after 96 hrs by MTT assay; conditions: OVCAR-3, 96 h; procedure, shortened: as §2
SN12C [7] = experiment: Growth inhibition of human SN12C cells after 96 hrs by MTT assay; procedure, shortened: as §2
TK-10 = experiment: Growth inhibition of human TK10 cells after 96 hrs by MTT assay; conditions: TK-10, 96 h; procedure, shortened: as §2
SR = experiment: Growth inhibition of human SR cells at 10 nM after 96 hrs by MTT assay; set-up: scale not given: the % may be the effect or the level left
HCT-116 = experiment: Growth inhibition of human HCT116 cells after 96 hrs by MTT assay; conditions: HCT-116, 96 h; procedure, shortened: as §1
MOLT-4 = experiment: Growth inhibition of human MOLT4 cells after 96 hrs by MTT assay; conditions: MOLT-4, 96 h; procedure, shortened: as §1
DU-145 = experiment: Growth inhibition of human DU145 cells at 1 uM after 96 hrs by MTT assay; set-up: scale not given: the % may be the effect or the level left
SN12C [8] = experiment: Growth inhibition of human SN12C cells at 1 uM after 96 hrs by MTT assay; set-up: scale not given: the % may be the effect or the level left
SK-OV-3 = experiment: Growth inhibition of human SKOV3 cells at 1 uM after 96 hrs by MTT assay; set-up: scale not given: the % may be the effect or the level left
HL-60(TB) = experiment: Growth inhibition of human HL-60(TB) cells at 1 uM after 96 hrs by MTT assay; set-up: scale not given: the % may be the effect or the level left
ACHN = experiment: Growth inhibition of human ACHN cells at 100 nM after 96 hrs by MTT assay; set-up: scale not given: the % may be the effect or the level left
KM12 [9] = experiment: Growth inhibition of human KM12 cells at 100 nM after 96 hrs by MTT assay; set-up: scale not given: the % may be the effect or the level left
HT-29 [10] = experiment: Growth inhibition of human HT-29 cells at 100 nM after 96 hrs by MTT assay; set-up: scale not given: the % may be the effect or the level left
COLO 205 = experiment: Growth inhibition of human COLO205 cells at 100 nM after 96 hrs by MTT assay; set-up: scale not given: the % may be the effect or the level left
NCI-H322M = experiment: Growth inhibition of human NCI-H322M cells at 100 nM after 96 hrs by MTT assay; set-up: scale not given: the % may be the effect or the level left
A498 = experiment: Growth inhibition of human A498 cells at 10 nM after 96 hrs by MTT assay; set-up: scale not given: the % may be the effect or the level left
786-0 = experiment: Growth inhibition of human 786-0 cells at 10 nM after 96 hrs by MTT assay; set-up: scale not given: the % may be the effect or the level left
SK-MEL-2 [11] = experiment: Growth inhibition of human SK-MEL-2 cells at 10 nM after 96 hrs by MTT assay; set-up: scale not given: the % may be the effect or the level left
NCI-H460 = experiment: Growth inhibition of human NCI-H460 cells at 10 nM after 96 hrs by MTT assay; set-up: scale not given: the % may be the effect or the level left
NCI-H23 = experiment: Growth inhibition of human NCI-H23 cells at 10 nM after 96 hrs by MTT assay; set-up: scale not given: the % may be the effect or the level left
IGROV-1 = experiment: Growth inhibition of human IGROV1 cells at 1 uM after 96 hrs by MTT assay; set-up: scale not given: the % may be the effect or the level left
LOX IMVI = experiment: Growth inhibition of human LOXIMVI cells at 1 uM after 96 hrs by MTT assay; set-up: scale not given: the % may be the effect or the level left
HOP-92 = experiment: Growth inhibition of human HOP92 cells at 1 uM after 96 hrs by MTT assay; set-up: scale not given: the % may be the effect or the level left
A549 = experiment: Growth inhibition of human A549 cells at 1 uM after 96 hrs by MTT assay; set-up: scale not given: the % may be the effect or the level left
[12] = read-out: Log10GI50 (converted)
[13] = read-out: Log10LC50 (converted)
[14] = read-out: LC50 (the source's name)

C=C(C)[C@H]1CC=C(C)C2=CO[C@@H](c3ccccc3F)[C@@H]21
Activity (RXF 393): 94% | Activity (OVCAR-8): 99% | Activity (SK-MEL-2 [1]): 88% | Activity (SW-620 [2]): 96% | Activity (HCT-15): 94% | Activity (HCC 2998): 86% | Activity (OVCAR-5): 100.16% | Activity (Malme-3M): 101.14% | Activity (HT-29 [3]): 89.53% | Activity (EKVX): 102.28% | Activity (U-251): 94% | Activity (KM12 [4]): 93% | GI50 (HT-29 [5]; read-out: GI50): 3.41 µM | LC50 (50% lethal concentration) (HT-29 [5]; read-out: LC50): 43.2 µM | GI50 (HT-29 [5]; [12]): 3.39 µM | LC50 (50% lethal concentration) (HT-29 [5]; [13]): 43.7 µM | TGI (HT-29 [5]; read-out: Log10TGI (converted)): 15.5 µM | TGI (HT-29 [5]; read-out: TGI): 15.6 µM | GI50 (SW-620 [6]; read-out: GI50): 4.49 µM | CC50 (SW-620 [6]; [14]): 43.4 µM | GI50 (SW-620 [6]; [12]): 4.47 µM | CC50 (SW-620 [6]; [13]): 43.7 µM | TGI (SW-620 [6]; read-out: Log10TGI (converted)): 15.8 µM | TGI (SW-620 [6]; read-out: TGI): 15.9 µM | GI50 (SF-295; read-out: GI50): 4.49 µM | CC50 (SF-295; [14]): 45.7 µM | GI50 (SF-295; [12]): 4.47 µM | CC50 (SF-295; [13]): 45.7 µM | TGI (SF-295; read-out: Log10TGI (converted)): 17.4 µM | TGI (SF-295; read-out: TGI): 17.6 µM | GI50 (OVCAR-3; read-out: GI50): 3.24 µM | CC50 (OVCAR-3; [14]): 36.5 µM | GI50 (OVCAR-3; [12]): 3.24 µM | CC50 (OVCAR-3; [13]): 36.3 µM | TGI (OVCAR-3; read-out: Log10TGI (converted)): 12.9 µM | TGI (OVCAR-3; read-out: TGI): 12.8 µM | GI50 (SN12C [7]; read-out: GI50): 6.63 µM | CC50 (SN12C [7]; [14]): 45.9 µM | GI50 (SN12C [7]; [12]): 6.61 µM | CC50 (SN12C [7]; [13]): 45.7 µM | TGI (SN12C [7]; read-out: Log10TGI (converted)): 20.4 µM | TGI (SN12C [7]; read-out: TGI): 20.3 µM | GI50 (TK-10; read-out: GI50): 8.93 µM | CC50 (TK-10; [14]): 88.9 µM | GI50 (TK-10; [12]): 8.91 µM | CC50 (TK-10; [13]): 89.1 µM | TGI (TK-10; read-out: Log10TGI (converted)): 28.8 µM | TGI (TK-10; read-out: TGI): 29.1 µM | Activity (SR): 81% | GI50 (HCT-116; read-out: GI50): 3 µM | CC50 (HCT-116; [14]): 36.9 µM | GI50 (HCT-116; [12]): 3.02 µM | CC50 (HCT-116; [13]): 37.2 µM | TGI (HCT-116; read-out: Log10TGI (converted)): 13.5 µM | TGI (HCT-116; read-out: TGI): 13.6 µM | GI50 (MOLT-4; read-out: GI50): 2.12 µM | CC50 (MOLT-4; [14]): 56.2 µM | GI50 (MOLT-4; [12]): 2.14 µM | CC50 (MOLT-4; [13]): 56.2 µM | TGI (MOLT-4; read-out: Log10TGI (converted)): 7.08 µM | TGI (MOLT-4; read-out: TGI): 7.03 µM | Activity (DU-145): 37% | Activity (SN12C [8]): 44% | Activity (SK-OV-3): 59% | Activity (HL-60(TB)): -40% | Activity (ACHN): 97% | Activity (KM12 [9]): 90% | Activity (HT-29 [10]): 82% | Activity (COLO 205): 92% | Activity (NCI-H322M): 79% | Activity (A498): 91% | Activity (786-0): 92% | Activity (SK-MEL-2 [11]): 82% | Activity (NCI-H460): 97% | Activity (NCI-H23): 92% | Activity (IGROV-1): 56% | Activity (LOX IMVI): 33% | Activity (HOP-92): -14% | Activity (A549): 38%
